Published values gathered from unrelated publications.
Compare with care: the assays were run in different laboratories.
Target: Tau-tubulin kinase 2 (TTBK2, Homo sapiens, UniProt Q6IQ55)
Read-out: enzyme activity
Action: inhibitor

SMILES | test | setting | endpoint | value
CC(C)(C)c1nc2c(s1)c1nc(N)ncc1c1ccc(NS(=O)(=O)c3c(F)cccc3F)c(F)c12 | radiometric | 1 µM | remaining activity | 104%
COc1cc(Nc2cnc(C#N)c(O[C@H](C)CN(C)C)n2)ncc1-c1cnn(C)c1 | radiometric | 1 µM | remaining activity | 100%
FC(F)(F)Oc1cccc(-c2cnc3ccc(-c4ccncc4)nn23)c1 | radiometric | 1 µM | activity vs control | 96%
Cc1ccc(C(=O)NCc2ccsc2)cc1C#Cc1cn(C(C)C)c2ncnc(N)c12 | – | 1 µM | activity vs control | 87%
COc1cc(Cl)c(C(=O)N[C@@H](CN[C@H]2CC[C@@H](N)CC2)Cc2ccc(C#N)cc2)cc1-c1ccc(CN[C@H](C)c2ccc(C)cc2)o1 | – | 1 µM | remaining activity | 96%
O=C(Nc1cnn(-c2csc(C(=O)NC3COC3)c2)c1)Nc1ccccc1Cl | – | 5 µM | remaining activity | 107%
COc1cc(/C=C/C(=O)CC(=O)/C=C/c2ccc(O)c(OC)c2)ccc1O | – | 1 µM | activity vs control | 115%
CC(C)(C)c1nc(-c2cccc(NS(=O)(=O)c3c(F)cccc3F)c2F)c(-c2ccnc(N)n2)s1 | radiometric | 1 µM | remaining activity | 104%
CN1CC(Oc2cnc(C#N)cc2-c2ccn3nc(NC(=O)C4CC4)cc3c2)C1 | – | 1 µM | inhibition | 13%
CC(C)(O)[C@H]1CC[C@H](Nc2ccc3ncc(-c4cccc(C(F)(F)F)c4)n3n2)CC1 | – | 1 µM | remaining activity | 94.4%
O=C(Nc1cnn(-c2csc(C(=O)NC3COC3)c2)c1)Nc1c(F)cccc1Cl | – | 5 µM | remaining activity | 104%
